System: MS2 coat protein
Test: apparent Kd, MS2 coat protein; higher = weaker binding; RNA-MaP array; FMN 200 µM where present
How it was run: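 The apparent Kd comes from binding curves fitted cluster by cluster, filtered, and summarised as a median. Those curves followed SNAP-549-labelled MS2 coat protein from 0.7 or 1.5 nM, doubling to 3 µM, on Illumina sequencing-chip clusters where stalled E. coli RNA polymerase had transcribed the designs, without and then with constant ligand. The buffer was 100 mM Tris-HCl pH 7.5, 80 mM KCl, 4 mM MgCl2, BSA, DTT, yeast tRNA and Tween-20, and green signal was normalised to red-channel RNA signal and control-cluster median Fmax.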

[1] = designed as: OFF switch for flavin mononucleotide, no ligand
[2] = ligand present: flavin mononucleotide, designed as: OFF switch for flavin mononucleotide
[3] = designed as: ON switch for flavin mononucleotide, no ligand
[4] = ligand present: flavin mononucleotide, designed as: ON switch for flavin mononucleotide

UAUGUGUCAGGAUAUUAGUAGUAUAUAGAUAUAUAUAUUACUGAGAAGGGACAUGAGGAUCACCCAUGUACCUU
apparent Kd [1]: 16.5 nM | apparent Kd [2]: 19.1 nM

ACUGACAUGAGGAUCACCCAUGUCUUGAAUAGGUCAAAUUCACAGGAUAUGCACGAGGACAGAGUGCAGAAGGGUGAUGCAAUG
apparent Kd [3]: 47.7 nM | apparent Kd [4]: 11.7 nM

ACAUGAGGAUCACCCAUGUGACAAGAAUGGCUGAUACAGAGACAGGAUAUAGGUGCAUAUCUAACCUAGAAGGGUCAUGACUGG
apparent Kd [1]: 35.2 nM | apparent Kd [2]: 31.9 nM

UUUUUGUGAGGAUAUCAGUAGUAGAACAAUAGUACUACUACUGAGAAGGUACAUGAGGAUCACCCAUGUUCCUC
apparent Kd [1]: 19.4 nM | apparent Kd [2]: 23.7 nM

AAUAUAGAGCUGGAAUAAAACACAACAUGAGGAUCACCCAUGUAGGAUAUCAGCACGAUAAGUGCUGAGAAGGACAUCCAGCUC
apparent Kd [1]: 14.7 nM | apparent Kd [2]: 14.2 nM

UAGUAGGUAGGAUAUACAUGGAUAUACAUUCAUGUGGACCUACAUGAGGAUCACCCAUGUAGAAGGACCUACUA
apparent Kd [1]: 38.1 nM | apparent Kd [2]: 88.9 nM

UAGUAUAAGGGCAUUACACAUGAGGAUCACCCAUGUACGUUAGAGGAUAUGCAUUACAGUUGAACGUAGAAGGUUAGAGAAGGG
apparent Kd [1]: 73.6 nM | apparent Kd [2]: 80.3 nM

UUAUUUUUACAGAAGGUUUAAUAAUAUAUAUGAGAAGGAUAUGUAACAUGAGGAUCACCCAUGUUUCACCCAUAUGAGGAUCAU
apparent Kd [1]: 8.2 nM | apparent Kd [2]: 7.27 nM

AGAAAACAUGAGGAUCACCCAUGUGAGGAUAUCGAUGUCCAAGUCCGGGUGCGGGACUCGAGAAGGCACUUGGG
apparent Kd [1]: 55.9 nM | apparent Kd [2]: 55 nM

CUAUUGGCAGGAUAUGCUUUUUUAGACAUGAGGAUCACCCAUGUGAUGAAUUUUGGGUUUGCAGAAGGGCCUGAGU
apparent Kd [1]: 67.1 nM | apparent Kd [2]: 100 nM

GAAAAACAUGAGGAUCACCCAUGUAAGGAUAUGCUGAAAAACACGGAAAAAACGUGCAGCAGAAGGUACAAAAG
apparent Kd [1]: 63.2 nM | apparent Kd [2]: 83.3 nM

AAUGGUGGAGGAUAUACAUGAGGAUCACCCAUGUAAAUCACACAUGUGGUCAACGCAUGUAGAAGGCCACUAAA
apparent Kd [1]: 62.5 nM | apparent Kd [2]: 104 nM

GUCAGCUCGUGAGGAUAUACAACACUGCUUCGGCAGUGAAUUAAGAUCACAUGAGGAUCACCCAUGUAGAAGGCACGAGCUGAU
apparent Kd [1]: 17 nM | apparent Kd [2]: 325 nM

CAAAACAUCUCCGUGUUUGUCGAACAUGAGGAUCACCCAUGUAGAAGGCGCUUCGCGUCGCGGAGCGAGGAUAUACGCUGGAUG
apparent Kd [1]: 11.4 nM | apparent Kd [2]: 86.3 nM

GCCAGUUAUGUAGGAUAUGCGAGGCGAGCCUGAGCAGAAGGACAUGAGGAUCACCCAUGUAUUGCGGUUUGAGUUCUGAUCGCU
apparent Kd [1]: 23.4 nM | apparent Kd [2]: 58.6 nM

AAAAAACAUGAGGAUCACCCAUGUAAAAAUAUGGGAGGAUAUUCAAACACGAAAGUGAAAGAAGAAGGCCUAAAAA
apparent Kd [3]: 66.6 nM | apparent Kd [4]: 23.3 nM

ACAUGACAAUCAGGAUAUCGACAUGAGGAUCACCCAUGUACGGGUGUCAAUCGAGAAGGGAUUGUAGCGCCAACUGAGACGUUU
apparent Kd [1]: 78 nM | apparent Kd [2]: 110 nM

UACAUGUGAGGAUAUGUACGAGGCCCUGACGGGUCUCGCAGGCAGAAGGCACAUGAGGAUCACCCAUGUGACCG
apparent Kd [1]: 24.7 nM | apparent Kd [2]: 96.6 nM

UGUGCGUAUGUGAGGAUAUGCUGGUCCUUGGAUCAGCAGAAGGCACAUGAGGAUCACCCAUGUGGUGUCGUACG
apparent Kd [1]: 114 nM | apparent Kd [2]: 185 nM

UAUAUGUCAGGAUAUUAGUUGUGUUAGAAUUUAACUUCUGCUGAGAAGGGACAUGAGGAUCACCCAUGUUCCUC
apparent Kd [1]: 15.9 nM | apparent Kd [2]: 21.2 nM

GAAGGGCCUCGAGGAUAUCGCUGCGGUCGUUUGACAUGAGGAUCACCCAUGUGAGAAGGCGAGGCUACUAACCAUGCCCGUUAU
apparent Kd [1]: 31.3 nM | apparent Kd [2]: 148 nM

GAGCUUGAUGAGAAGGGUUACAUGAGGAUCACCCAUGUCGACCUUGGCGUAACAGGAUAUCAUCGGGCUCUGUGCGUUGACCCA
apparent Kd [1]: 23.7 nM | apparent Kd [2]: 120 nM

AUACUCAUGUAAGGAUAUGCAGCCGAACCGGCUGCAGAAGGUACUAUAAUACAUGAGGAUCACCCAUGUCAAAAUAAAAUAGUU
apparent Kd [3]: 52 nM | apparent Kd [4]: 21.5 nM

UUACAUACAAAGUUACAUGAGGAUCACCCAUGUUUAUUGGGAAGAAGGGUAACAGUAUUACAUAUAUAGGAUAUUUCACAAAUG
apparent Kd [3]: 409 nM | apparent Kd [4]: 251 nM

AGCUGGUGACAGCAAGAAACUUCACAUGAGGAUCACCCAUGUAGAAGGCUGUACGGUUACCGUACAGAGGAUAUACAUGAAAAG
apparent Kd [1]: 9.49 nM | apparent Kd [2]: 26.8 nM

CAGUACUGAGGAUAUACAUGAGGAUCACCCAUGUGUUCCAGCUAGGAAACUUGCAAAAGUAGAAGGCAGUACUG
apparent Kd [1]: 12.1 nM | apparent Kd [2]: 30.6 nM

AAUAAACUCACAGGAUAUAGCAUAAGUCGCGUGAACUUACAGGCGACUAUGCUAGAAGGGUGACCACAUGAGGAUCACCCAUGU
apparent Kd [3]: 805 nM | apparent Kd [4]: 158 nM

GACUGAAUACAGAAGGUGUUUGACAUGAGGAUCACCCAUGUGUUAUUCAGAUUCAUAGAAUAUAACAAGGAUAUGUAUAUAUCA
apparent Kd [3]: 228 nM | apparent Kd [4]: 61.6 nM

CUUAGGUGUACAUGAGGAUCACCCAUGUCCCUGGUCAUUAGACAGGAUAUAUGGGCGGUCGCUGCAUAGAAGGGUUAAAUGGGA
apparent Kd [3]: 764 nM | apparent Kd [4]: 591 nM

CUUUCGUGAGGAUAUGUGGCUUCGAUCGUGAGAUCGAAACUACAGAAGGCACAUGAGGAUCACCCAUGUUCCUC
apparent Kd [1]: 33.9 nM | apparent Kd [2]: 540 nM

GCUCUACAUGAGGAUCACCCAUGUUCGGACGCACGAGGAUAUGCAUGGGCGAAAGCUGGUGCAGAAGGCGUGGGAC
apparent Kd [3]: 209 nM | apparent Kd [4]: 33.4 nM

CCCUCACAUGAGGAUCACCCAUGUCAGGAUAUUCGACGGUAAAUUGGCCGUCUUAAAGGAAGAAGGGACGUAAC
apparent Kd [1]: 12.5 nM | apparent Kd [2]: 17.9 nM

AGCUGGUAGAGAGGAUAUCAUGUGCUGACAUGAGGAUCACCCAUGUAGGGACGUCGGUCCAAUUAUGAGAAGGCUCUACCAGCA
apparent Kd [3]: 80.5 nM | apparent Kd [4]: 48.2 nM

GCCAACUCAUGAGGAUAUGGCACCUUAUUGGUGCCAGAAGGCGUGUCUAUUGACAUGAGGAUCACCCAUGUAUUAUAGUUGGCA
apparent Kd [3]: 678 nM | apparent Kd [4]: 105 nM

CAGCUGAAUGUGAGGAUAUCUAGAGCUGCGGCUCUAGAGAAGGCACAUGAGGAUCACCCAUGUCUCAACAGCUG
apparent Kd [1]: 40.7 nM | apparent Kd [2]: 294 nM

AUACACACGACAGGAUAUGGAAUGUAAGCUCAGAGACAUGAGGAUCACCCAUGUACCUGUCUUGCCCAGAAGGGUCGCAAAAGA
apparent Kd [3]: 327 nM | apparent Kd [4]: 64.5 nM

Source: the EternaBench riboswitch data
